# From ChEMBL document CHEMBL4428107 (Bioorg Med Chem, 2016)
# Values joined by “and” are separate entries in the source; they are usually repeats but may differ in a detail not shown here. Equal entries are not always repeated. Active and inactive are the calls of the source. The calls are words filed in the database; no cut-off is given here.
# Experiments:
# Histone deacetylase 1 = Histone deacetylase 1 (Homo sapiens, UniProt Q13547); assay: Inhibition of recombinant full length C-terminal FLAG-tagged/C-terminal His-tagged human HDAC1 using fluorogenic substrate by fluorescence assay
# Method in brief: (§1)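 Outsourced HDAC isozyme panel run under proprietary protocols. Each compound was tested at 10 μM and 5 μM, using HDAC substrate 3 at 10 μM, with fluorescence read-out. […] IC50 range was bracketed from % inhibition at the two concentrations.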
# Histone deacetylase 2 [1] = biological target: T1, Histone deacetylase 2 (Homo sapiens, UniProt Q92769); assay: Inhibition of full length recombinant human HDAC2 expressed in baculovirus expression system using fluorogenic peptide RHKK(Ac) as substrate by fluorescence assay
# T1 sequence (Q92769 whole entry): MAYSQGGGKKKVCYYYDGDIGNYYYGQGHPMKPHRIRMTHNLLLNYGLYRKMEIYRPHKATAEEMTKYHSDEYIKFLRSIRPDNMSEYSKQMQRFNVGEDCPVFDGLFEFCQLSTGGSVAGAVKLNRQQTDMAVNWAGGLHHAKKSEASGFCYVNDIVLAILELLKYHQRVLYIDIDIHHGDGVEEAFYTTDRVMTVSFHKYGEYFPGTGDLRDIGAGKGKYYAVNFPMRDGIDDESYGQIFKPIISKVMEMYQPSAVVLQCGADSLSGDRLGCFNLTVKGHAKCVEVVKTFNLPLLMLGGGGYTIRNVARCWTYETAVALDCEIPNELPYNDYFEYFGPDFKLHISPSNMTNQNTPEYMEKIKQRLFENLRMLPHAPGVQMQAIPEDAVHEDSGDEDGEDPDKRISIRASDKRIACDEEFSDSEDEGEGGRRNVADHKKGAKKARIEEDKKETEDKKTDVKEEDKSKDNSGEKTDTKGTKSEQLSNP
# HCT-116 = assay: Antiproliferative activity against human HCT116 cells assessed as reduction in cell viability after 72 hrs by MTS-PMS assay; format: functional
# Method in brief: (§2)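 MTS-PMS viability test. Cells were seeded at 3,000/well and left 24 h at 37 °C, 5% CO2, then exposed to compound for 72 h. Screening was at 50 μM for HCT116 and MCF-7 and […], with final DMSO ≤1%. MTS:PMS was mixed 20:1, added for 3 h, and absorbance read at 490 nm. At least two independent runs were done, each in triplicate.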
# MCF7 = assay: Antiproliferative activity against human MCF7 cells assessed as reduction in cell viability after 72 hrs by MTS-PMS assay; conditions: MCF7, 72 h
# MDA-MB-231 = assay: Antiproliferative activity against human MDA-MB-231 cells assessed as reduction in cell viability after 72 hrs by MTS-PMS assay; format: functional; conditions: MDA-MB-231, 72 h; method in brief: as §2
# MOLT-4 = assay: Antiproliferative activity against human MOLT4 cells assessed as reduction in cell viability after 70 hrs by Quanti-blue assay; format: functional
# Method in brief: (§3)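 Quanti-Blue viability kit. HuT-78 and Molt-4 cells were grown in RPMI-1640 and seeded at 10^5 cells/mL. Compounds were screened at 50 μM for 70 h, with detection reagent present for the final 2 h. Fluorescence was read at ex 530/em 590 nm. IC50 from dose-response came from linear regression. Three independent runs.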
# HuT78 = assay: Antiproliferative activity against human HUT78 cells assessed as reduction in cell viability after 70 hrs by Quanti-blue assay; format: functional; method in brief: as §3
# [2] = Antiproliferative activity against human PBMC assessed as reduction in cell viability after 70 hrs by Quanti-blue assay; format: cell-based
# Method in brief: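 QB fluorescence viability assay; hPBMCs purified by density centrifugation from purchased human blood, stored frozen, resuspended in RPMI-1640 with 10% heat-inactivated FBS, HEPES, pyruvate, non-essential amino acids and BME; seeded at 10^6 cells/mL. Compounds at 50 μM, 70 h plus 2 h with detection reagent; λex 530/λem 590 nm. Three independent repeats.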
# Histone deacetylase 2 [3] = biological target: T1, Histone deacetylase 2; assay: Inhibition of recombinant full length C-terminal His-tagged human HDAC2 expressed in baculovirus expression system using fluorogenic substrate by fluorescence assay
# [4] = Immunomodulatory activity in human TALL-104 cells assessed as effect on degranulation by measuring augmentation of CD3-stimulated anti-LAMP fluorescence at 100 uM preincubated for 30 mins followed by anti-LAMP addition and incubated for 50 mins in the dark by flow cytometric analysis relative to control; format: functional
# [5] = biological target: Histone deacetylase 3/Nuclear receptor corepressor 2 (HDAC3/NCoR2) (Homo sapiens, UniProt O15379); assay: Inhibition of recombinant full length C-terminal His-tagged human HDAC3/GST-tagged human Ncor2 (395 to 489 residues) expressed in baculovirus expression system using fluorogenic substrate by fluorescence assay; method in brief: as §1
# Histone deacetylase 4 = Histone deacetylase 4 (Homo sapiens, UniProt P56524); assay: Inhibition of recombinant C-terminal His-tagged/N-terminal GST-tagged human HDAC4 (627 to 1084 residues) expressed in baculovirus expression system using fluorogenic substrate by fluorescence assay
# Method in brief: (§4)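 Outsourced HDAC isozyme panel run under proprietary protocols. Each compound was tested at 10 μM and 5 μM, using Class 2a HDAC substrate at 2 μM, with fluorescence read-out. […] IC50 range was bracketed from % inhibition at the two concentrations.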
# Histone deacetylase 5 = Histone deacetylase 5 (Homo sapiens, UniProt Q9UQL6); assay: Inhibition of recombinant C-terminal His-tagged human HDAC5 catalytic domain (656 to 1122 residues) expressed in baculovirus expression system using fluorogenic substrate by fluorescence assay; method in brief: as §4
# Histone deacetylase 7 = Histone deacetylase 7 (Homo sapiens, UniProt Q8WUI4); assay: Inhibition of recombinant N-terminal GST-tagged human HDAC7 (518 to end residues) expressed in baculovirus expression system using fluorogenic substrate by fluorescence assay; method in brief: as §4
# Histone deacetylase 8 = Histone deacetylase 8 (Homo sapiens, UniProt Q9BY41); assay: Inhibition of recombinant full length C-terminal His-tagged human HDAC8 expressed in baculovirus expression system using fluorogenic substrate by fluorescence assay; method in brief: as §4
# Histone deacetylase 9 = Histone deacetylase 9 (Homo sapiens, UniProt Q9UKV0); assay: Inhibition of recombinant C-terminal His-tagged human HDAC9 (604 to 1066 residues) expressed in baculovirus expression system using fluorogenic substrate by fluorescence assay; method in brief: as §4
# [6] = biological target: Polyamine deacetylase HDAC10 (Homo sapiens, UniProt Q969S8); assay: Inhibition of recombinant N-terminal FLAG-tagged human HDAC10 (2 to 631 residues) expressed in baculovirus expression system using fluorogenic substrate by fluorescence assay; method in brief: as §1
# Histone deacetylase 11 = Histone deacetylase 11 (Homo sapiens, UniProt Q96DB2); assay: Inhibition of full length recombinant human HDAC11 expressed in baculovirus expression system using fluorogenic substrate by fluorescence assay; method in brief: as §4
# [7] = biological target: Protein deacetylase HDAC6 (Homo sapiens, UniProt Q9UBN7); assay: Inhibition of recombinant full length N-terminal GST-tagged human HDAC6 expressed in baculovirus expression system using fluorogenic substrate by fluorescence assay; method in brief: as §1
# [8] = biological target: NAD-dependent protein deacetylase sirtuin-1 (Homo sapiens) (UniProt Q96EB6); assay: Inhibition of SIRT1 (unknown origin) at 10 uM
# Chain of NAD-dependent protein deacetylase sirtuin-1 (Homo sapiens) (Q96EB6 whole entry): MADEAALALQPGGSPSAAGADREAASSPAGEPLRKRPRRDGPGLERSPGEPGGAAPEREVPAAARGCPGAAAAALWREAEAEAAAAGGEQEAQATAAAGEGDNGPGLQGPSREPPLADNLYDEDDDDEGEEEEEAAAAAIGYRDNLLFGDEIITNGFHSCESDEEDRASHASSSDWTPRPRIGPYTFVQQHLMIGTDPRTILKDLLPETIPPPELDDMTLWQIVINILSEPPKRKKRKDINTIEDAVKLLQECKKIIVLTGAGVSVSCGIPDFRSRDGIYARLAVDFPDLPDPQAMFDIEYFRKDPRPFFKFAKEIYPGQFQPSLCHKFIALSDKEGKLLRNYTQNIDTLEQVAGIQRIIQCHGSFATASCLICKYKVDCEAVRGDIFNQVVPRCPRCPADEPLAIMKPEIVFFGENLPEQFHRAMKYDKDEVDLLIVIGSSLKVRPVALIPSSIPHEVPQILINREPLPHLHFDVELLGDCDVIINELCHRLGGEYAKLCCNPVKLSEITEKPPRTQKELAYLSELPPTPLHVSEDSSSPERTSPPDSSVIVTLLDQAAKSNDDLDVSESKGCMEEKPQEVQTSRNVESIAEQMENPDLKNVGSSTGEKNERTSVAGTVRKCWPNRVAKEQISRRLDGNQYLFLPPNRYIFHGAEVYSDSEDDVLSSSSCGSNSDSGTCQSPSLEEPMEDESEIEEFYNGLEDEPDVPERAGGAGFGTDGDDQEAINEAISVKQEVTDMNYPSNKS
# [9] = biological target: NAD-dependent protein deacetylase sirtuin-2 (Homo sapiens) (UniProt Q8IXJ6); assay: Inhibition of SIRT2 (unknown origin) at 10 uM
# Chain of NAD-dependent protein deacetylase sirtuin-2 (Homo sapiens) (Q8IXJ6 whole entry): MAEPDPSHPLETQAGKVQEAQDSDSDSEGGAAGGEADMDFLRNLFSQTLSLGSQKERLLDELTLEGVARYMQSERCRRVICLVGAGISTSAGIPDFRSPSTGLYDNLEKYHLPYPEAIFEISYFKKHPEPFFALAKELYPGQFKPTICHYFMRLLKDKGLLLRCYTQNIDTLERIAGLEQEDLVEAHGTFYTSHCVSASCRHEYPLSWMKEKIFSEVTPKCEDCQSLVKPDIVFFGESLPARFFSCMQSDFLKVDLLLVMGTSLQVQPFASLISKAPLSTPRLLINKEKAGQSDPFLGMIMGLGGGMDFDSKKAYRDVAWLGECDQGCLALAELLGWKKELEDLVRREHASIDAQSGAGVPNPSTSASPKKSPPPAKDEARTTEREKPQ
# [10] = biological target: NAD-dependent protein deacetylase sirtuin-3, mitochondrial (Homo sapiens) (UniProt Q9NTG7); assay: Inhibition of SIRT3 (unknown origin) at 10 uM
# Chain of NAD-dependent protein deacetylase sirtuin-3, mitochondrial (Homo sapiens) (Q9NTG7 whole entry): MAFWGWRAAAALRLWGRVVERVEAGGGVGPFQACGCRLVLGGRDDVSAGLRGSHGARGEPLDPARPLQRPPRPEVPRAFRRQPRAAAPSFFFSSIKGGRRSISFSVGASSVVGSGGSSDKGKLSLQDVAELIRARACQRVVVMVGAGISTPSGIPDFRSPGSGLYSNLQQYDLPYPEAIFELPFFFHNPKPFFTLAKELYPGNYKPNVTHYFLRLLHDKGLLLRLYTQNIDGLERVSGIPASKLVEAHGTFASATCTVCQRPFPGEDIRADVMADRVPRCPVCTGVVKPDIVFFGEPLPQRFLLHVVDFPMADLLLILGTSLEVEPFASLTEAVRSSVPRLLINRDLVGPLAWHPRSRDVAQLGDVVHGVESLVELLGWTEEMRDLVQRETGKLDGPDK
# [11] = biological target: DNA (cytosine-5)-methyltransferase 1 (Homo sapiens) (UniProt P26358); assay: Inhibition of DNMT1 (unknown origin) at 10 uM
# Chain of DNA (cytosine-5)-methyltransferase 1 (Homo sapiens) (P26358 whole entry): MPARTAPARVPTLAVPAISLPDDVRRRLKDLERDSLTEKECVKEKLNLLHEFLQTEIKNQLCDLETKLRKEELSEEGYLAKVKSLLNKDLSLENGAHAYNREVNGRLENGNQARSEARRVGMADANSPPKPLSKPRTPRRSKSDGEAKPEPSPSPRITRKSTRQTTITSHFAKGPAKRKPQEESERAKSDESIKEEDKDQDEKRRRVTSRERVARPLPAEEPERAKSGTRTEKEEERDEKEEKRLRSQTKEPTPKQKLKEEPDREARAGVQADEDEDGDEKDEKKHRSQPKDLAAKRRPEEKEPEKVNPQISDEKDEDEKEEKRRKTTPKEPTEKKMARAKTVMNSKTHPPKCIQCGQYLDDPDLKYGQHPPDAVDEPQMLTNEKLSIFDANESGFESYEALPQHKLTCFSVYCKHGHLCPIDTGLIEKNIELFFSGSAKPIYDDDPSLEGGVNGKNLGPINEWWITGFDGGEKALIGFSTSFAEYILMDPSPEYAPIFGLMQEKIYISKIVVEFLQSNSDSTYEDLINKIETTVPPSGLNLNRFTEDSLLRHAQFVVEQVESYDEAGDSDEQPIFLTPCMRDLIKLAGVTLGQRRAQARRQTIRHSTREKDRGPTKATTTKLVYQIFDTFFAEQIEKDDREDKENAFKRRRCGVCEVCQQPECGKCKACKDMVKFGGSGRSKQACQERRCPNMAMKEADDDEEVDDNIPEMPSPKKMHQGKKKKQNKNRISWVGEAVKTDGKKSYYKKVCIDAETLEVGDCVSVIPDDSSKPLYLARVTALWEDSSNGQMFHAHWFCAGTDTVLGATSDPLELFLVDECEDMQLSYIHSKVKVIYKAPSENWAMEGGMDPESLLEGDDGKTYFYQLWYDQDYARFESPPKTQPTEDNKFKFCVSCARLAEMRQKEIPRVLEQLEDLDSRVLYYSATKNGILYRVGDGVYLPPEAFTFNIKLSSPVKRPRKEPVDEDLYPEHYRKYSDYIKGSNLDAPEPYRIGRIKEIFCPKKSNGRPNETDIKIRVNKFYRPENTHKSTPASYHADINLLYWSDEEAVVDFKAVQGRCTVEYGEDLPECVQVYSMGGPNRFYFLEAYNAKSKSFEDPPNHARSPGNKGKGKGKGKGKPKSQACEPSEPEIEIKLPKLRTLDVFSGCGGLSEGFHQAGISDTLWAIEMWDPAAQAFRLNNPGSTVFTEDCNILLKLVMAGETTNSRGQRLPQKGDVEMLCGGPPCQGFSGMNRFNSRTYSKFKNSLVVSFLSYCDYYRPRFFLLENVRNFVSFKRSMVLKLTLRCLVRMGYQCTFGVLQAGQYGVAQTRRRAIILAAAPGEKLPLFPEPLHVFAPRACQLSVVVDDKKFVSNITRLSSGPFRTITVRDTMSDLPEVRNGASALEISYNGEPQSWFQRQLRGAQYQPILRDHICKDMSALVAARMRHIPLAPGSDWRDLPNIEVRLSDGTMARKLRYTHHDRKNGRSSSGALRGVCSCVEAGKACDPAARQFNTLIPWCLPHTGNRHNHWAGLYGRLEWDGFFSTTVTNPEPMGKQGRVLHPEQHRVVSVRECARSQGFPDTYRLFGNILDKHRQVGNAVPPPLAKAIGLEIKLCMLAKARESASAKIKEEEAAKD
# [12] = biological target: T2, DNMT3A2/3L complex (Homo sapiens) (UniProt Q9Y6K1+Q9UJW3); assay: Inhibition of DNMT3A/3L (unknown origin) at 10 uM; format: protein-complex assay
# T2 sequence (Q9UJW3 whole entry, looked up): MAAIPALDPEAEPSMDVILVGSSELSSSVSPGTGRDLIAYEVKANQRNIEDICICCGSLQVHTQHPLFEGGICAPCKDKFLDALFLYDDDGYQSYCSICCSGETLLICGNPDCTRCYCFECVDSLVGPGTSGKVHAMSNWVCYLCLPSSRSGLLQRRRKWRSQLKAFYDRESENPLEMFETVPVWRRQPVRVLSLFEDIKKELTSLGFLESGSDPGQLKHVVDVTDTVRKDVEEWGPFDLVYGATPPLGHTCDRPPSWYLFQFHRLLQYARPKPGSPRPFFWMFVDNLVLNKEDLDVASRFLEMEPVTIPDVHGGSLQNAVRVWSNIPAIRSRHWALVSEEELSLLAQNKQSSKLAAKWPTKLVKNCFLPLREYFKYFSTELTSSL
# T2 sequence (Q9Y6K1 whole entry, looked up): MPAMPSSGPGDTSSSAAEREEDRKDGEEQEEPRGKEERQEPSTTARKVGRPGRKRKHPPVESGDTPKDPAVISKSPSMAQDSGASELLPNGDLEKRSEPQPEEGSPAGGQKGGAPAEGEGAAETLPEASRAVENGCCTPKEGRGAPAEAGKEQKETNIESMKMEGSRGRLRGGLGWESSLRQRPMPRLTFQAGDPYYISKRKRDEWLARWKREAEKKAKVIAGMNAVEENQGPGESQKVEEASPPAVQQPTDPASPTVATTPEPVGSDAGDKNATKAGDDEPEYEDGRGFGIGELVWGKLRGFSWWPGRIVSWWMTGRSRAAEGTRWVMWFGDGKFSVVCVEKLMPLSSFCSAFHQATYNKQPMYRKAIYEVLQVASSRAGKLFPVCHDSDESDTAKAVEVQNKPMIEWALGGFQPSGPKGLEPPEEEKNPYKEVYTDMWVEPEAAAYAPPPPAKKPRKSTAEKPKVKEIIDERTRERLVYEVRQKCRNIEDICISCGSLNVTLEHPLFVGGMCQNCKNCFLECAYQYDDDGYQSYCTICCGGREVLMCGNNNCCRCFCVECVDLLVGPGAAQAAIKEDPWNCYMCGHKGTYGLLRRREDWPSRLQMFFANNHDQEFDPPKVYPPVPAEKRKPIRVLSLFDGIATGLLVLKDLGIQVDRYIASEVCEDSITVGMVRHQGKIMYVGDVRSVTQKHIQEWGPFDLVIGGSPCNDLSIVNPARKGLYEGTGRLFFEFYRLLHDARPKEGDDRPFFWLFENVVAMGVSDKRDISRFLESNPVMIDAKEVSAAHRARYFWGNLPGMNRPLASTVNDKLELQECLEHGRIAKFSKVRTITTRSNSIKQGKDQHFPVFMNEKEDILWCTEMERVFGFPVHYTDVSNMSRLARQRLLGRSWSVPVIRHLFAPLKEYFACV
# [13] = biological target: T3, DNMT3B-DNMT3L complex (Homo sapiens) (UniProt Q9UBC3+Q9UJW3); assay: Inhibition of DNMT3B/3L (unknown origin) at 10 uM; format: protein-complex assay
# T3 sequence (Q9UJW3 whole entry, looked up, other chains not shown): as the sequence (Q9UJW3 whole entry, looked up) above
# [14] = biological target: NAD-dependent protein deacetylase sirtuin-1 (Homo sapiens) (UniProt Q96EB6); assay: Inhibition of SIRT1 (unknown origin) at 5 uM
# [15] = biological target: NAD-dependent protein deacetylase sirtuin-2 (Homo sapiens) (UniProt Q8IXJ6); assay: Inhibition of SIRT2 (unknown origin) at 5 uM
# [16] = biological target: NAD-dependent protein deacetylase sirtuin-3, mitochondrial (Homo sapiens) (UniProt Q9NTG7); assay: Inhibition of SIRT3 (unknown origin) at 5 uM
# [17] = biological target: DNA (cytosine-5)-methyltransferase 1 (Homo sapiens) (UniProt P26358); assay: Inhibition of DNMT1 (unknown origin) at 5 uM
# [18] = biological target: T2, DNMT3A2/3L complex (Homo sapiens); assay: Inhibition of DNMT3A/3L (unknown origin) at 5 uM; format: protein-complex assay
# [19] = biological target: T3, DNMT3B-DNMT3L complex (Homo sapiens); assay: Inhibition of DNMT3B/3L (unknown origin) at 5 uM; format: protein-complex assay
# [20] = biological target: NAD-dependent protein deacylase sirtuin-5, mitochondrial (Homo sapiens) (UniProt Q9NXA8); assay: Inhibition of SIRT5 (unknown origin) at 5 to 10 uM
compound,measurement,setting,value
CCOC(=O)NCCCC(=O)NCCc1ccccc1,IC50,Histone deacetylase 1,5 to 10 µM
same,IC50,Histone deacetylase 2 [1],> 1 µM
same,GI50,HCT-116,> 50 µM and 17.2 µM
same,GI50,MCF7,> 50 µM
same,GI50,MDA-MB-231,> 50 µM
same,GI50,MOLT-4,> 50 µM and 7.8 µM
same,GI50,HuT78,36 µM
same,GI50,"HuT78; Homo sapiens, HuT78, 70 h",> 50 µM
same,GI50 at 70 h,[2],> 50 µM
same,IC50,Histone deacetylase 2 [3],5 to 10 µM
same,Activity,[4],77%
same,IC50,[5],5 to 10 µM
same,IC50,Histone deacetylase 4,5 to 10 µM
same,IC50,Histone deacetylase 5,5 to 10 µM
same,IC50,Histone deacetylase 7,5 to 10 µM
same,IC50,Histone deacetylase 8,5 to 10 µM
same,IC50,Histone deacetylase 9,5 to 10 µM
same,IC50,[6],5 to 10 µM
same,IC50,Histone deacetylase 11,5 to 10 µM
same,IC50,[7],5 to 10 µM
same,inhibition,[8],inactive
same,inhibition,[9],inactive
same,inhibition,[10],inactive
same,inhibition,[11],inactive
same,inhibition,[12],inactive
same,inhibition,[13],inactive
same,inhibition,[14],inactive
same,inhibition,[15],inactive
same,inhibition,[16],inactive
same,inhibition,[17],inactive
same,inhibition,[18],inactive
same,inhibition,[19],inactive
same,inhibition,[20],inactive
